Bioassay records: PubChem BioAssay, Sanford-Burnham Center for Chemical Genomics
A selection follows.
HKDC1 act – increases human hexokinase HKDC1 activity; recombinant HKDC1, G6PDH/diaphorase resazurin fluorescence; active compounds read low; activity change, negative = activation, % at 20 µM; 340,000 compounds, 0.056% hits; AID 493187;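 active = activation of 40% or more at 20 µM, a change of -40% or lower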
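system = in-house human HKDC1 enzyme, G6PDH and diaphorase coupling enzymes | amount = HKDC1 5 µg/mL | measured by = resorufin fluorescence from 100 µM resazurin, NADP 1 mM, Ex 525/Em 613 nm | times = enzyme reaction 90 min, room temperature, in dark | doses = single compound dose of 20 µM, 1% DMSO final | medium = Tris/MgCl2 buffer, pH 8.0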
A number is an active result; n = inactive.

SMILES	HKDC1 act
COc1cc2c(cc1OC)-c1c(OC)c(OC)c(OC)c3ccnc(c13)C2=O	n
Nc1cnn(-c2ccccc2)c(=O)c1Cl	n
Cc1cccc(N2C(=O)NC(=O)/C(=C\c3cc(C)n(-c4sc5c(c4C#N)CCCC5)c3C)C2=O)c1C	n
Cc1ccc(OP2(=O)Nc3cc(C)c(C)cc3S2)cc1 (centres undefined)	-41
Cn1ncnc2c(=O)n(C)c(=O)nc1-2	n
